Here are results for 18 compounds from ChEMBL document CHEMBL1140161, “Structure-activity relationships in 1,4-benzodioxan-related compounds. 9. From 1,4-benzodioxane to 1,4-dioxane ring as a promising template of novel alpha1D-adrenoreceptor antagonists, 5-HT1A full agonists, and cytotoxic agents” (J Med Chem, 2008).

The structures appear in SMILES notation.

For assay [1], the target named is T1, Alpha-1D adrenergic receptor (Rattus norvegicus) (UniProt P23944).
T1 sequence (whole entry): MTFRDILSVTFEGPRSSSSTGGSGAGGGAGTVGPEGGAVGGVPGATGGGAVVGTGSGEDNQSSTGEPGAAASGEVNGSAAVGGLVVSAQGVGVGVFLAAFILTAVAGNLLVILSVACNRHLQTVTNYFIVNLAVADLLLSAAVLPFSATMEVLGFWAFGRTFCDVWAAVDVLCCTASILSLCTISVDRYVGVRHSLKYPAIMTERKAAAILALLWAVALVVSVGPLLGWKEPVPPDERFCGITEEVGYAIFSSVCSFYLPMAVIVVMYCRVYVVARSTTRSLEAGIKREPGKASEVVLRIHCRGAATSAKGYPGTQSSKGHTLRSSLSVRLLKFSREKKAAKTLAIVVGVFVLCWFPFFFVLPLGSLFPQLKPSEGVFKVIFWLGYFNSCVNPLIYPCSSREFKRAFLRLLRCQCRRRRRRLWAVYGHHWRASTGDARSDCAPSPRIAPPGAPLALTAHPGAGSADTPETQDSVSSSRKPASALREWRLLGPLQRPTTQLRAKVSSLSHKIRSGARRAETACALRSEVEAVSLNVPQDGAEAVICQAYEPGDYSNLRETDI
The assay is described as follows: Antagonist activity at Alpha-1D adrenoceptor in Wistar rat thoracic aorta assessed as inhibition of (-)-noradrenaline-induced contraction after 30 mins. It is filed as functional, tissue-based.

Assay [2] addresses T2, 5-hydroxytryptamine receptor 1A (Homo sapiens, UniProt P08908).
T2 sequence (P08908 whole entry): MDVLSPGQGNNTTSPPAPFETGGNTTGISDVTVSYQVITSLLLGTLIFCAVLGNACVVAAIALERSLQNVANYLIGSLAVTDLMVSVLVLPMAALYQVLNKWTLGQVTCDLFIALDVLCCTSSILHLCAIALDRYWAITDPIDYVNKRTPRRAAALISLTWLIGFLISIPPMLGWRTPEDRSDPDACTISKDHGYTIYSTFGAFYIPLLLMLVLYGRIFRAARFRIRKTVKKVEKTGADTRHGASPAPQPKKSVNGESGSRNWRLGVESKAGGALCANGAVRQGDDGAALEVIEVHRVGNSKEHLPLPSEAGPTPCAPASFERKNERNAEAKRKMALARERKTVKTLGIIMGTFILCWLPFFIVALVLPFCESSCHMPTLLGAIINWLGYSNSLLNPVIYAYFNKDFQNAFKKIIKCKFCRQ
The experiment in a line: Displacement of [3H]8-OH-DPAT from human cloned 5HT1A receptor expressed in human HeLa cells. It is filed as cell-based.

For assay [3], the target named is T3, Alpha-1D adrenergic receptor (Homo sapiens, UniProt P25100).
T3 sequence (P25100 whole entry): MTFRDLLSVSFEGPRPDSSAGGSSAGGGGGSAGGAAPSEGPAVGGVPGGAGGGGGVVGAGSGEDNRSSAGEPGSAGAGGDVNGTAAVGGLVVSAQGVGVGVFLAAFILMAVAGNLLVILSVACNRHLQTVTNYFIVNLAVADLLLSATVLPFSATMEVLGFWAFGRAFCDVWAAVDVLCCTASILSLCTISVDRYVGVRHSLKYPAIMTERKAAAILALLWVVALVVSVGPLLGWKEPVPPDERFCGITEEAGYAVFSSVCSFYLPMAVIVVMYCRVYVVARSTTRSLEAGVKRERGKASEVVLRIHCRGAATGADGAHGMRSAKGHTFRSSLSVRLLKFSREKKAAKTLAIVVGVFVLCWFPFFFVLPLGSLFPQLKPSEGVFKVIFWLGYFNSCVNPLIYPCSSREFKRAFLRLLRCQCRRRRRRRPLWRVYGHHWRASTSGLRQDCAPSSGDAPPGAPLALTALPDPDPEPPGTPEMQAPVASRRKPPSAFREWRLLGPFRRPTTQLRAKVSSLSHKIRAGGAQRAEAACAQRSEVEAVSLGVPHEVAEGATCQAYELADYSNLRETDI
The assay is described as follows: Displacement of [3H]prazosin from human cloned alpha1D adrenoceptor expressed in CHO cells. It is filed as cell-based. Summed up: (§1)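 [3H]prazosin binding to cloned human α1-adrenoceptor subtypes expressed in CHO cell membranes. Affinity reported as pKi for each subtype.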
A general note: Loss of bound radioactivity is the signal in a displacement assay; it reports binding, not function.

The target of assay [4] is T4, Alpha-1A adrenergic receptor (Homo sapiens, UniProt P35348).
T4 sequence (P35348 whole entry): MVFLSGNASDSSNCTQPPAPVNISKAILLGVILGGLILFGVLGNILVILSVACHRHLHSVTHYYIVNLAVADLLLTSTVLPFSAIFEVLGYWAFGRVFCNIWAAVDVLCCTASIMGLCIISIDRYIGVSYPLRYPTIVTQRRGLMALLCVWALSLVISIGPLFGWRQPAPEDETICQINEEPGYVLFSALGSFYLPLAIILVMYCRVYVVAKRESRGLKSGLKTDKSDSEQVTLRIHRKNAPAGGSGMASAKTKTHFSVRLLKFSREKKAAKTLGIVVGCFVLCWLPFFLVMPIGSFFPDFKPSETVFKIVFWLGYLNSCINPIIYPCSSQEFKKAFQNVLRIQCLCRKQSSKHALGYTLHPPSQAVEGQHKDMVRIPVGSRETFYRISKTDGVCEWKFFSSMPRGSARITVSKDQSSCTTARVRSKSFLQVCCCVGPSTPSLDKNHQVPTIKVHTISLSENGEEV
The experiment in a line: Displacement of [3H]prazosin from human cloned alpha1A adrenoceptor expressed in CHO cells. It is filed as cell-based. Summed up: as §1

The target in assay [5] is T5, Alpha-1B adrenergic receptor (Homo sapiens, UniProt P35368).
T5 sequence (P35368 whole entry): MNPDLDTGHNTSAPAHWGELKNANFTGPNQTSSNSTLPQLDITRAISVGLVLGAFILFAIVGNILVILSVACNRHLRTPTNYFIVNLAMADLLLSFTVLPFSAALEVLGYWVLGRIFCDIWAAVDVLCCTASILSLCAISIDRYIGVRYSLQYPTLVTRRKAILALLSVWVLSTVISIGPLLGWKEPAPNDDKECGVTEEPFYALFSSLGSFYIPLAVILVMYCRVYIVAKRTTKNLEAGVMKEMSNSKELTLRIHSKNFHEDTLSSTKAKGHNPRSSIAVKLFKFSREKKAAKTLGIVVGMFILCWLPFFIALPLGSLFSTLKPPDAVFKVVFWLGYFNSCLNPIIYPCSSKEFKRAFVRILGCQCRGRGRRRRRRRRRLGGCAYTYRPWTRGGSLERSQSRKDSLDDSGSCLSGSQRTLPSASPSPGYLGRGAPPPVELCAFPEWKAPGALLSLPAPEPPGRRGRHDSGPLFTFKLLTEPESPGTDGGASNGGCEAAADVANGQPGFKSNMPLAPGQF
The assay is described as follows: Displacement of [3H]prazosin from human cloned Alpha-1B adrenoceptor expressed in CHO cells. It is filed as cell-based. Summed up:
as §1

As a reminder, the pKb is −log10 of the Kb, conventionally taken in molar units. What is called Ki is the dissociation constant of the complex between target and ligand, obtained from inhibition or displacement. Lower therefore signals higher affinity.

Consider `COc1ccccc1OCCNC[C@@H]1COC(c2ccccc2)(c2ccccc2)CO1`, for which the negative-log Kb (pKb) in assay [1] came to 7.71. The inhibition constant Ki in assay [2] was 7.59 nM; in assay [3], 102 nM; in assay [4] it was 74.1 nM; in assay [5], 74.1 nM.
Regarding `COc1ccccc1OCCNC[C@@H]1COC[C@H](c2ccccc2)O1` (relative stereo), in assay [1], the pKb worked out at 7.2. Besides, the Ki in assay [2] is 4.17 nM; in assay [3], 43.7 nM; in assay [4] it was 200 nM; in assay [5] it was 269 nM.
Taken in the same sequence, the figures for `COc1cccc(OC)c1OCCNC[C@@H]1COC[C@@H](c2ccccc2)O1` (relative stereo) were 7.11, 417 nM, above 1000 nM, above 1000 nM and above 1000 nM.
Taken in the same sequence, the figures for `COc1ccccc1OCCNC[C@@H]1COCC(c2ccccc2)(c2ccccc2)O1` were 8.32, 0.661 nM, 1.15 nM, 27.5 nM and 56.2 nM.
Taken in the same sequence, the figures for `c1ccc(OCCNC[C@@H]2COC[C@@H](c3ccccc3)O2)cc1` (relative stereo) were 6.38, 52.5 nM, 155 nM, 407 nM and above 1000 nM.
On to `COc1ccccc1OCCNC[C@@H]1CO[C@@H](c2ccccc2)CO1` (relative stereo), for which the pKb in assay [1] was 7.48. Besides, the Ki is 38.9 nM in assay [2], 97.7 nM in assay [3], 158 nM in assay [4] and 282 nM in assay [5].
Taken in the same sequence, the figures for `c1ccc(OCCNC[C@@H]2COCC(c3ccccc3)(c3ccccc3)O2)cc1` were 7.6, 0.589 nM, 3.63 nM, 170 nM and 120 nM.
Taken in the same sequence, the figures for `COc1cccc(OC)c1OCCNC[C@@H]1COC(c2ccccc2)(c2ccccc2)CO1` were 7.38, 229 nM, 170 nM, 89.1 nM and 126 nM.
Taken in the same sequence, the figures for `COc1cccc(OC)c1OCCNC[C@@H]1COC[C@H](c2ccccc2)O1` (relative stereo) were 6.55, above 1000 nM, above 1000 nM, 468 nM and above 1000 nM.
As for `COc1cccc(OC)c1OCCNC[C@@H]1COCC(c2ccccc2)(c2ccccc2)O1`, the pKb in assay [1] was 7.22. The Ki in assay [2] was 1.41 nM; in assay [3], 66.1 nM; in assay [4], 339 nM; in assay [5], 324 nM.
Taken in the same sequence, the figures for `c1ccc(OCCNC[C@@H]2COC(c3ccccc3)(c3ccccc3)CO2)cc1` were 7.19, 37.2 nM, 126 nM, 224 nM and 141 nM.
Taken in the same sequence, the figures for `c1ccc(OCCNC[C@@H]2CO[C@@H](c3ccccc3)CO2)cc1` (relative stereo) were 6.56, 148 nM, above 1000 nM, 537 nM and above 1000 nM.
For `c1ccc(OCCNC[C@@H]2CO[C@H](c3ccccc3)CO2)cc1` (relative stereo), in assay [1], the pKb turned out to be 7.05. For the same compound, the Ki in assay [2] was 25.7 nM; in assay [3], 355 nM; in assay [4], above 1000 nM; in assay [5], above 1000 nM.
As to `COc1cccc(OC)c1OCCNC[C@@H]1CO[C@@H](c2ccccc2)CO1` (relative stereo), the pKb in assay [1] stood at 7.26. Further, the Ki in assay [2] was 234 nM; in assay [3] it was above 1000 nM; in assay [4], 513 nM; in assay [5], above 1000 nM.
For `COc1ccccc1OCCNC[C@@H]1COC[C@@H](c2ccccc2)O1` (relative stereo), the pKb in assay [1] amounted to 7.83. The inhibition constant (Ki) in assay [2] is 6.03 nM; in assay [3], 31.6 nM; in assay [4], 87.1 nM; in assay [5], 302 nM.
On to `COc1cccc(OC)c1OCCNC[C@@H]1CO[C@H](c2ccccc2)CO1` (relative stereo), for which, in assay [1], the pKb turned out to be 6.08. The Ki in assay [2] is 257 nM; in assay [3] it was above 1000 nM; in assay [4], above 1000 nM; in assay [5] it was above 1000 nM.
`c1ccc(OCCNC[C@@H]2COC[C@H](c3ccccc3)O2)cc1` (relative stereo): the pKb in assay [1] was 6.77. The Ki was 53.7 nM in assay [2], 72.4 nM in assay [3], above 1000 nM in assay [4] and above 1000 nM in assay [5].
On to `COc1ccccc1OCCNC[C@@H]1CO[C@H](c2ccccc2)CO1` (relative stereo), for which the pKb in assay [1] was 6.84. In addition, the Ki in assay [2] was 3.47 nM; in assay [3] it was 16.2 nM; in assay [4], 437 nM; in assay [5] it was 263 nM.
